These results are taken from ChEMBL document CHEMBL2331230, “Synthesis, anticancer and antioxidant activities of 2,4,5-trimethoxy chalcones and analogues from asaronaldehyde: structure-activity relationship” (Eur J Med Chem, 2013).

The subject of assay [1] is HeLa. The assay can be described thus: Cytotoxicity against human HeLa cells assessed as growth inhibition after 72 hrs by MTT assay. It counts as functional, cell-based. The method, boiled down:
(§1)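 Cells grown in DMEM with 10% FBS, seeded at 10,000 per well, and treated after 24 h with a concentration series ending at […]; pristimerin as positive control. After 72 h, MTT (5 mg/ml) added for 3 h. Formazan dissolved in DMSO, read at 570 nm. IC50 is the concentration giving 50% growth inhibition; mean ± S.D. of three tests in triplicate.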

Assay [2] in a line: Antioxidant activity in rat erythrocytes assessed as inhibition of phenyl hydrazine-induced haemolysis after 1 hr. It counts as functional, cell-based. As to conditions: erythrocyte. The method, boiled down:
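20% PCV erythrocyte suspension made from rat blood. Samples at various concentrations combined with 0.5 mM phenyl hydrazine and erythrocyte suspension in phosphate buffered saline (3 ml total). Incubated 37 °C for 1 h, centrifuged 1000 g for 10 min, supernatant absorbance at 540 nm. α-Tocopherol as positive control.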

Assay [3] can be described thus: Antioxidant activity assessed as nitric oxide scavenging activity after 2.5 hrs by Griess assay. It counts as functional. Put shortly: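 Sodium nitroprusside, 10 mM in phosphate saline buffer pH 7.4, added to samples at various concentrations and held 2.5 h at room temperature. Nitrite detected with Griess reagent at 546 nm against a blank. Inhibition (%) = (1 − A1/A0)×100, with A0 the control. Ascorbic acid as standard. Means of triplicates from three independent experiments.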

In assay [4] the test system is MCF7. The assay can be described thus: Cytotoxicity against human MCF7 cells assessed as growth inhibition after 72 hrs by MTT assay. It counts as functional, cell-based. As to conditions: MCF7, 72 h. Put shortly:
as §1
On the technique in general: Formazan colour is commonly taken as a measure of viable cells.

Assay [5] relates to Radical scavenging activity. Briefly: Antioxidant activity assessed as DPPH free radical scavenging activity after 15 mins by spectrophotometric analysis. It is filed as functional. Put shortly:
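Test samples at several concentrations mixed with stock DPPH (final concentration not stated), made up to 3 ml in methanol, incubated 15 min. Absorbance at 517 nm read against a sample-free blank. Ascorbic acid at various concentrations as standard. Values are means of triplicates from three independent experiments.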
In general terms: DPPH is a stable violet radical that fades when it is reduced.

Assay [6] deals with SW982. The assay can be described thus: Cytotoxicity against human SW982 cells assessed as growth inhibition after 72 hrs by MTT assay. It counts as functional, cell-based. The settings on record: SW982, 72 h. The method, boiled down: as §1

Structures are written as SMILES. Converted amounts (≈) assume the structure as drawn.

What is called IC50 is the concentration that gives 50% inhibition. With `COc1cc(OC)c(OC)cc1/C=C/C(=O)c1cccc([N+](=O)[O-])c1`, the IC50 in assay [1] was 130 µM; in assay [2] it was 2.209 µg/mL (≈ 6.43 µM); in assay [3], 2.348 µg/mL (≈ 6.84 µM); in assay [4] it was > 150 µM; in assay [5], 4.309 µg/mL (≈ 12.6 µM); in assay [6] it was 101 µM.
